Assay results published in ChEMBL document CHEMBL5634114, “Galantamine-memantine hybrids for Alzheimer's disease: The influence of linker rigidity in biological activity and pharmacokinetic properties” (Eur J Med Chem, 2023).
In brackets after ≈: the same amount, converted by molar mass.

Columns and labels:
[1] = Drug concentration in brain of in CD-1 mouse at 3 mg/kg, iv measured for 60 mins; type: ADME, organism-based; conditions: read-out: Ct
In short: (§1)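 Male CD1 mice dosed IV at 3 mg/kg in PEG400/Tween 80/saline 10/10/80. Three mice per time point. Whole brains were homogenized in 4 vol PBS:protease inhibitor (100:1), extracted with cold CH3CN plus internal standard and measured by LC-MS/MS (MRM) against a 1 nM–10 µM calibration in naïve brain homogenate. Levels were normalized per 100 mg brain/mL, with protein content checked by BCA.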

[2] = Tmax in CD-1 mouse at 3 mg/kg, iv measured for 240 mins; type: ADME, organism-based; conditions: in vivo
In short: (§2)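 Male CD1 mice (22–24 g) dosed IV at 3 mg/kg in PEG400/Tween 80/saline 10/10/80 v/v. Three animals per time point. Blood taken at 0, 5, 30, 60, 120 and 240 min. Plasma extracted with cold CH3CN plus internal standard and quantified by LC-MS/MS (MRM) against a 1 nM–10 µM calibration curve in blank plasma. Parameters were obtained by fitting the plasma concentration–time profile.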

[3] = Volume of distribution in CD-1 mouse at 3 mg/kg, iv measured for 240 mins; type: ADME, organism-based; conditions: in vivo; in short: as §2
[4] = Clearance in CD-1 mouse at 3 mg/kg, iv measured for 240 mins; type: ADME, organism-based; conditions: in vivo; in short: as §2
[5] = target: Glutamate NMDA receptor; Grin1/Grin2a (Rattus norvegicus, UniProt P35439+Q00959); test: Inhibition of NMDA/glycine-activated rat GluN1/Glu2A expressed in xenopus laevis oocytes at -75 mV holding potential by voltage clamp method; type: cell-based, Oocyte
In short: (§3)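 Xenopus oocytes (stage IV–V) were injected with GluN1 plus GluN2A or GluN1 plus GluN2B cRNA (1:1) and kept 3–4 days at 18 °C. Two-electrode voltage clamp was run in saline with 2 mM CaCl2, pH 7.5. Currents were evoked by 100 µM NMDA plus 10 µM glycine, with compound co-applied at 0.01–100 µM in 10-fold steps. […] The selectivity index is the GluN1/2A IC50 divided by the GluN1/2B IC50.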

[6] = Metabolic stability in mouse plasma assessed as half life at 2 uM incubated for 2 hrs by LC-MS/MS analysis; type: ADME, cell-free
In short: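 Compound at 2 µM final (0.5% DMSO) in prewarmed mouse plasma at 37 °C. Samples taken at 0, 5, 15, 30, 60 and 120 min were quenched in cold CH3CN with internal standard, centrifuged, diluted with water and analyzed by LC-MS/MS (MRM, positive ESI). Half-life calculated from the time course.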

[7] = Metabolic stability in mouse liver microsomes assessed as half life at 5 uM preincubated for 15 mins followed by NADPH/G6P/G6PDH measured for 1 hr by LC-MS/MS analysis; type: ADME, Microsome; conditions: time 75 min
In short: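 Mouse liver microsomes with compound at 5 µM final (0.1% DMSO) in 0.1 M Tris-HCl pH 7.5, preincubated 15 min at 37 °C. NADPH, G6P, G6PDH and MgCl2 were then added and incubation continued for 1 h. Samples at 0, 5, 15, 30 and 60 min were quenched in cold CH3CN with internal standard and analyzed by LC-MS/MS. A no-cofactor microsome control was run at 0 and 60 min.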

[8] = target: Glutamate NMDA receptor; Grin1/Grin2b (Rattus norvegicus, UniProt P35439+Q00960); test: Inhibition of NMDA/glycine-activated rat GluN1/Glu2B expressed in xenopus laevis oocytes at -75 mV holding potential by voltage clamp method; type: cell-based, Oocyte; in short: as §3
[9] = Drug concentration in brain of in CD-1 mouse at 3 mg/kg, iv measured for 240 mins; type: ADME, organism-based; conditions: read-out: Ct; in short: as §1
[10] = AUC in CD-1 mouse at 3 mg/kg, iv measured for 240 mins; type: ADME, organism-based; conditions: in vivo; in short: as §2
[11] = Cmax in CD-1 mouse at 3 mg/kg, iv measured for 240 mins; type: ADME, organism-based; conditions: in vivo; in short: as §2
[12] = Drug concentration in brain of in CD-1 mouse at 3 mg/kg, iv measured for 30 mins; type: ADME, organism-based; conditions: read-out: Ct; in short: as §1
[13] = Aqueous kinetic solubility in PBS at 250 uM incubated for 24 hrs […]; type: physicochemical; conditions: read-out: Kinetic_solubility
Acetylcholinesterase = Acetylcholinesterase (Homo sapiens, UniProt P22303); test: Inhibition of recombinant human AChE using acetylthiocholine as substrate preincubated for 20 mins followed by substrate addition measured for 3 mins by Ellman's method
In short: (§4)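 Ellman assay at 37 °C in 0.1 M phosphate buffer pH 8.0 with 340 µM DTNB and 0.02 U/mL enzyme (recombinant human AChE or human serum BChE). Inhibitor at increasing concentrations was preincubated with enzyme for 20 min before adding 550 µM acetylthiocholine (AChE) or butyrylthiocholine (BChE). Absorbance at 412 nm was monitored for 3 min, with a blank lacking enzyme. Triplicates; IC50 from log concentration–inhibition curves; at least two experiments.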

Rattus norvegicus = species: Rattus norvegicus; test: Selectivity index, ratio of IC50 for NMDA/glycine-activated rat GluN1/Glu2A expressed in xenopus laevis oocytes to IC50 for NMDA/glycine-activated rat GluN1/Glu2B expressed in xenopus laevis oocytes; type: cell-based; in short: as §3
[14] = Half life in CD-1 mouse at 3 mg/kg, iv measured for 240 mins; type: ADME, organism-based; conditions: in vivo; in short: as §2
Cholinesterase = Cholinesterase (Homo sapiens, UniProt P06276); test: Inhibition of human serum BChE using butyrylthiocholine as substrate preincubated for 20 mins followed by substrate addition measured for 3 mins by Ellman's method; type: cell-free; in short: as §4
[15] = Metabolic stability in mouse liver microsomes assessed as half life at 5 uM preincubated for 15 mins followed by UDPGA/D-saccharic acid lactone measured for 1 hr by LC-MS/MS analysis; type: ADME, Microsome; conditions: time 75 min
In short: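 Mouse liver microsomes with alamethicin and compound at 5 µM final (0.1% DMSO) in 0.1 M Tris-HCl pH 7.5, preincubated 15 min at 37 °C. UDPGA, p-saccharic acid lactone and MgCl2 were then added and incubation continued for 1 h. Samples at 0, 5, 15, 30 and 60 min were quenched in cold CH3CN with internal standard and analyzed by LC-MS/MS. A no-cofactor control was run at 0 and 60 min.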

[16] = Drug concentration in brain of in CD-1 mouse at 3 mg/kg, iv measured for 120 mins; type: ADME, organism-based; conditions: read-out: Ct; in short: as §1

Sequence of Acetylcholinesterase (P22303 whole entry): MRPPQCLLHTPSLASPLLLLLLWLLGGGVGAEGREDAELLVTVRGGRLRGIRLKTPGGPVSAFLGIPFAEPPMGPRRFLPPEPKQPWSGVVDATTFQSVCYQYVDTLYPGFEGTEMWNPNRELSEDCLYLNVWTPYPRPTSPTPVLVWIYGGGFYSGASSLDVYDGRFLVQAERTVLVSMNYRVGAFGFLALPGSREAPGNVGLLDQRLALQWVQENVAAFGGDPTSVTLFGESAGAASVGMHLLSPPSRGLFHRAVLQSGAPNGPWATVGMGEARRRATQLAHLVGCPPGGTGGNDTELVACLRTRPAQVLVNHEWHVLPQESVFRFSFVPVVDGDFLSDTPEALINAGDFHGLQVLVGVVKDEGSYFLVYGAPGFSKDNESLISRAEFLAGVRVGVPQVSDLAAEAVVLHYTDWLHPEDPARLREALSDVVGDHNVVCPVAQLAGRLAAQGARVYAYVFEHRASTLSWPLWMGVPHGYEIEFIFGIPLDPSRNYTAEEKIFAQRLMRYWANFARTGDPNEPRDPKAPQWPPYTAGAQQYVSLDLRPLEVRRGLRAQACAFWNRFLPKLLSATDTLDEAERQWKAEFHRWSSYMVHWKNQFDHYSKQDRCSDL
Sequence of Glutamate NMDA receptor; Grin1/Grin2a (Q00959 whole entry, other chains not shown): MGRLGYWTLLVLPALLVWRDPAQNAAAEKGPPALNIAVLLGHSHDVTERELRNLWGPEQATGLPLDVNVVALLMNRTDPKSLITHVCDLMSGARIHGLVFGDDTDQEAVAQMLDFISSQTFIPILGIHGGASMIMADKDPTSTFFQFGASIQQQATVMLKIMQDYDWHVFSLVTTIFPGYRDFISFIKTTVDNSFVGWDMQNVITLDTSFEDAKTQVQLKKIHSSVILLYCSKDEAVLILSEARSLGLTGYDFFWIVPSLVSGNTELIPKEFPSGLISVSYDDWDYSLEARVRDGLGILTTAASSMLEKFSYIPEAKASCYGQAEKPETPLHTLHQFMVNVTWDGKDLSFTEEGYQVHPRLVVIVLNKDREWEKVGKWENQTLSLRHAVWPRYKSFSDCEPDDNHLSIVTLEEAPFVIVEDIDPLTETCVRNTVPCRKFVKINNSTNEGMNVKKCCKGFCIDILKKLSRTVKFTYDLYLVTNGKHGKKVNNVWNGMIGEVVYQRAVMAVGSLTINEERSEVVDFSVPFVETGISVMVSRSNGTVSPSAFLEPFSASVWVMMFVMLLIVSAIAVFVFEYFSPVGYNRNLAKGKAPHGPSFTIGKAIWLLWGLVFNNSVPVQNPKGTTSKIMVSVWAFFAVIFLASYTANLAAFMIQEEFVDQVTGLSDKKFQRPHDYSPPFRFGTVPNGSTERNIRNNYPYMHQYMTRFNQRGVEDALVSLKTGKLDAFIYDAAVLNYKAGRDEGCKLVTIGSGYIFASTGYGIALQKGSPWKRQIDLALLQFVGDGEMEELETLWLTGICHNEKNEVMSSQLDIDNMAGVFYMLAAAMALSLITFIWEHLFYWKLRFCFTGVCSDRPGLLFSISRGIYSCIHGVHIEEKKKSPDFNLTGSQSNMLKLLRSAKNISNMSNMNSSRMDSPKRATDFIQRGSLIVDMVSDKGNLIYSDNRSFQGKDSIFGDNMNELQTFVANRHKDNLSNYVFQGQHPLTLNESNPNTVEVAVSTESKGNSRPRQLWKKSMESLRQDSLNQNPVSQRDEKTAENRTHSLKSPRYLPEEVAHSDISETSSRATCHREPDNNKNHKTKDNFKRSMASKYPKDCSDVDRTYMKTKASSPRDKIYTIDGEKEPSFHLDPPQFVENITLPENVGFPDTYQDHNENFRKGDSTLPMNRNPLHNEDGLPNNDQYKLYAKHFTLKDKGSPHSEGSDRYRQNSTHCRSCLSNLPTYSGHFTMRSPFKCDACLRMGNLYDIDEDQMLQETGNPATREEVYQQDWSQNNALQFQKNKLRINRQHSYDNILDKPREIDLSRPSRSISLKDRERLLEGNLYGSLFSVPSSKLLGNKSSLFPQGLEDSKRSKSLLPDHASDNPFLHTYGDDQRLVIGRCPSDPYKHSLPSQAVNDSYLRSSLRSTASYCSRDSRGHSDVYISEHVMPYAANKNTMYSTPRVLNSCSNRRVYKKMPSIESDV
Sequence of Glutamate NMDA receptor; Grin1/Grin2b (Q00960 whole entry, other chains not shown): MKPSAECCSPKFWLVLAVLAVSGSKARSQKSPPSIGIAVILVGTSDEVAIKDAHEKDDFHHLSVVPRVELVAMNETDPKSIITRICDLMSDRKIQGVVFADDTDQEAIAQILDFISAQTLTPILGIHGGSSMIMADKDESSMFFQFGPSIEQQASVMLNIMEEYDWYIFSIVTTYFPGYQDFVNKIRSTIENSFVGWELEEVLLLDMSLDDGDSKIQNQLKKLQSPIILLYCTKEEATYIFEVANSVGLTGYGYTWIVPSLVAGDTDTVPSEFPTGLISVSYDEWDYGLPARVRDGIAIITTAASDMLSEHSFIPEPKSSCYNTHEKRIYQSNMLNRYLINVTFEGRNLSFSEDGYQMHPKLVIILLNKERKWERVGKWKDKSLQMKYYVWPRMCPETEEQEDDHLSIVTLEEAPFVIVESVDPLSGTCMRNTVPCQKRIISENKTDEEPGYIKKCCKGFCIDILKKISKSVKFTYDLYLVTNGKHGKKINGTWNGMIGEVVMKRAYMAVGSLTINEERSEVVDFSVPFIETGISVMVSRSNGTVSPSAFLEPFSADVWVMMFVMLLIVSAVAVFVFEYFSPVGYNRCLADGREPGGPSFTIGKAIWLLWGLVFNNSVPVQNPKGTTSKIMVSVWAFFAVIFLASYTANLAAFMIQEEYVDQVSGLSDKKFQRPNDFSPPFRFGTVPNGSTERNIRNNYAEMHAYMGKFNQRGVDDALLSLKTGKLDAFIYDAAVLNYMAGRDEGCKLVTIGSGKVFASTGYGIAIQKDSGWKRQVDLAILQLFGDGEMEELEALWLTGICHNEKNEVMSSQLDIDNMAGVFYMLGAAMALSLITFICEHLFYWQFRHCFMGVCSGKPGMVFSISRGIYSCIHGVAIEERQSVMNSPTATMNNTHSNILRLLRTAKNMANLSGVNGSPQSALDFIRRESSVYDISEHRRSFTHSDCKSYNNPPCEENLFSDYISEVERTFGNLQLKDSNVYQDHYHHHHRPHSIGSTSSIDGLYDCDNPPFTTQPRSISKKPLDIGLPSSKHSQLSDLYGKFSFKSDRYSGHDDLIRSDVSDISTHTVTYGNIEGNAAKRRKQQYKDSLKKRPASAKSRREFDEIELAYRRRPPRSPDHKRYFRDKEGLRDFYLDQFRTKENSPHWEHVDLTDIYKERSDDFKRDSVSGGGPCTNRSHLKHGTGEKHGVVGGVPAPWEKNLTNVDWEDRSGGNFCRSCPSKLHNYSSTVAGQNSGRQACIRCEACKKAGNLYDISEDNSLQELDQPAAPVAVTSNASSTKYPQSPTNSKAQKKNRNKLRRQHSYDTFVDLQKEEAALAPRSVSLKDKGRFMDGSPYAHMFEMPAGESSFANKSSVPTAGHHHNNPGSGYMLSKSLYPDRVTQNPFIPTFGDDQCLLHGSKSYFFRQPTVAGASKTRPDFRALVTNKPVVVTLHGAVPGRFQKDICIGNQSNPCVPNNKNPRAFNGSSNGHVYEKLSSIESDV
Sequence of Cholinesterase (P06276 whole entry): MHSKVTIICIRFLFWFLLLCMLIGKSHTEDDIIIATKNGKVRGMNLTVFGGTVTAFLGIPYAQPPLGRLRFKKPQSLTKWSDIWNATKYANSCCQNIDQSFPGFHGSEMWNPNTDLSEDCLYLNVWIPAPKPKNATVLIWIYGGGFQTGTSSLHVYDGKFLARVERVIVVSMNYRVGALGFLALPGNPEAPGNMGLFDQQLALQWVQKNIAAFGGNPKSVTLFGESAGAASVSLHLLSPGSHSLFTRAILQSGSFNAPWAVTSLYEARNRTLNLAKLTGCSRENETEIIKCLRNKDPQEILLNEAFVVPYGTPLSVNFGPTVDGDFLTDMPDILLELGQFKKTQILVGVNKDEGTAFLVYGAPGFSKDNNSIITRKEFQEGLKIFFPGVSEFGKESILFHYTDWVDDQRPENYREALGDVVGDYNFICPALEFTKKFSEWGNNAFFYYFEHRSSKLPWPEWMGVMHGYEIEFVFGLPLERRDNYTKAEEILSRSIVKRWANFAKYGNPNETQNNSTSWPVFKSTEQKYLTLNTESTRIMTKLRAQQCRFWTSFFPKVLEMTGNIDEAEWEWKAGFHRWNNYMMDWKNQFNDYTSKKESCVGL

SMILES: COc1ccc2c3c1O[C@H]1C[C@@H](O)C=C[C@@]31CCN(C/C=C/CNC13CC4CC(C)(CC(C)(C4)C1)C3)C2
- concentration at 1 h [1]: 256 ng/g
- Tmax [2]: 5 min
- Vd [3]: 19 L/kg
- clearance [4]: 161 mL/min/kg
- IC50 [5]: 14500 nM
- half-life at 2 µM [6]: > 2 h
- half-life at 5 µM [7]: 0.75 h
- IC50 [8]: 1320 nM
- concentration at 4 h [9]: 96 ng/g
- AUC at 4 h [10]: 280 ng·h/mL
- Cmax [11]: 202 ng/mL
- concentration at 0.5 h [12]: 281 ng/g
- solubility kinetic at 24 h, 250 µM [13]: 237 µM (≈ 120 µg/mL)
- IC50 (Acetylcholinesterase): 115 nM
- Ratio IC50 (Rattus norvegicus): 11
- half-life [14]: 1.37 h
- IC50 (Cholinesterase): 421 nM
- half-life at 5 µM [15]: > 1 h
- concentration at 2 h [16]: 243 ng/g

SMILES: COc1ccc2c3c1O[C@H]1C[C@@H](O)C=C[C@@]31CCN(CCCCNC13CC4CC(C)(CC(C)(C4)C1)C3)C2
- concentration at 1 h [1]: 115 ng/g
- Tmax [2]: 5 min
- Vd [3]: 78 L/kg
- clearance [4]: 43 mL/min/kg
- IC50 [5]: 5740 nM
- half-life at 2 µM [6]: 1.62 h
- half-life at 5 µM [7]: > 1 h
- IC50 [8]: 1450 nM
- concentration at 4 h [9]: 310 ng/g
- AUC at 4 h [10]: 290 ng·h/mL
- Cmax [11]: 208 ng/mL
- concentration at 0.5 h [12]: 95 ng/g
- solubility kinetic at 24 h, 250 µM [13]: 242 µM (≈ 123 µg/mL)
- IC50 (Acetylcholinesterase): 1130 nM
- Ratio IC50 (Rattus norvegicus): 4
- half-life [14]: 20.8 h
- IC50 (Cholinesterase): 1770 nM
- half-life at 5 µM [15]: > 1 h
- concentration at 2 h [16]: 70 ng/g

SMILES: COc1ccc2c3c1O[C@H]1C[C@@H](O)C=C[C@@]31CCN(CC#CCNC13CC4CC(C)(CC(C)(C4)C1)C3)C2
- IC50 [5]: 11600 nM
- half-life at 2 µM [6]: > 2 h
- half-life at 5 µM [7]: < 0.0833 h
- IC50 [8]: 15500 nM
- solubility kinetic at 24 h, 250 µM [13]: 230 µM (≈ 116 µg/mL)
- IC50 (Acetylcholinesterase): 762 nM
- Ratio IC50 (Rattus norvegicus): 0.75
- IC50 (Cholinesterase): 5080 nM
